Published values of several laboratories.
Target: Death-associated protein kinase 3 (DAPK3, Homo sapiens, UniProt O43293)

Oc1cccc(-c2nc(N3CCOCC3)c3oc4ncccc4c3n2)c1
remaining signal (cell-free assay; 0.5 µM): 93.1%

C[C@H](c1cccc(C#N)c1)n1cc(Cl)cc(C(N)=O)c1=N
remaining binding (cell-free assay; competition with immobilised ligand; 1 µM): 100%

CCCS(=O)(=O)Nc1ccc(F)c(C(=O)c2c[nH]c3ncc(-c4ccc(Cl)cc4)cc23)c1F
inhibition (enzyme activity; inhibitor; 1 µM): < 10%

CCCOc1ccc(OC)c(F)c1C(=O)c1ccc(C(=O)N[C@@H]2CNC[C@H]2NC(=O)c2ccc3[nH]ncc3c2)cc1
remaining activity (enzyme activity; inhibitor; 10 µM): 40%

Cc1cnc(NC2CCOCC2)nc1-n1cnc(C(=O)NC(CN)c2cc(F)cc(Cl)c2)c1 (stereo not shown)
remaining activity (enzyme activity; inhibitor; radiometric; 1 µM): 107%

N#CC1(c2ccccn2)CCN(Cc2cc(C(=O)N3CCCC3)c(=O)n3ccccc23)CC1
remaining binding (cell-free assay; competition with immobilised ligand; 1 µM): 86%

COc1cc2ncnc(Nc3ccc(Oc4ccccc4)c(C)c3C)c2cc1OC
inhibition (enzyme activity; inhibitor; 1 µM): 1%

CSc1cccnc1N1CCN(Cc2nc3ccccc3[nH]2)CC1
remaining binding (cell-free assay; competition with immobilised ligand; 1 µM): 100%

O=C1NC(=O)c2cc(Nc3ccc(F)cc3)c(Nc3ccc(F)cc3)cc21
remaining signal (cell-free assay; 0.5 µM): 101%

Cc1ccc(Nc2nccc(N(C)c3ccc4c(C)n(C)nc4c3)n2)cc1S(N)(=O)=O
inhibition (enzyme activity; inhibitor; 10 µM): -2%

CCN(CC)c1ccc(C2=NNC(=O)CC2C)cc1[N+](=O)[O-] (stereo not shown)
remaining activity (enzyme activity; inhibitor; 10 µM): 100%

CS(=O)(=O)CCNCc1ccc(-c2ccc3ncnc(Nc4ccc(OCc5cccc(F)c5)c(Cl)c4)c3c2)o1
remaining signal (cell-free assay; 0.5 µM): 97.4%

Cc1nc(C2CCN(C(=O)c3ccc(OC(F)(F)F)cc3N)CC2)c2ncc(N3CCN(C)CC3)cc2n1
remaining binding (cell-free assay; competition with immobilised ligand; 1 µM): 100%

N#CCCc1ccc2c(c1)-c1[nH]c3ccc([N+](=O)[O-])cc3c1CC(=O)N2
remaining signal (cell-free assay; 0.5 µM): 99.3%

CCN(CC)CCNC(=O)c1c(C)[nH]c(/C=C2\C(=O)Nc3ccc(F)cc32)c1C
inhibition (enzyme activity; inhibitor; 0.3 µM): 35%

Clc1ccc(Nc2nnc(Cc3ccncc3)c3ccccc23)cc1
remaining signal (cell-free assay; 0.5 µM): 107%

O=C(Nc1cnn(-c2csc(C(=O)NC3COC3)c2)c1)Nc1c(F)cccc1Cl
remaining activity (enzyme activity; inhibitor; 5 µM): 108%

COc1cc(-c2cc(-c3ccc(N4CCNCC4)cc3)cnc2C)cc(OC)c1OC
inhibition (enzyme activity; inhibitor; 1 µM): 2%

COc1cc(-c2cn(C3CCc4ccccc4N(CC(F)(F)F)C3=O)nn2)ccc1-n1ccc(C)n1 (stereo not shown)
remaining binding (cell-free assay; competition with immobilised ligand; 1 µM): 100%

CC(C)(C)c1nc2c(s1)c1nc(N)ncc1c1ccc(NS(=O)(=O)c3c(F)cccc3F)c(F)c12
remaining activity (enzyme activity; inhibitor; radiometric; 1 µM): 58%

CCCCN(CCCC)C(=O)CN1C[C@H](c2cc(OC)c3c(c2)OCO3)[C@@H](C(=O)O)[C@@H]1CC(C)(C)CCC
remaining binding (cell-free assay; competition with immobilised ligand; 1 µM): 100%

Cc1cc(NC(=O)c2cccc3cc(-c4cccc5[nH]nc(N)c45)ccc23)ccc1F
activity vs control (enzyme activity; inhibitor; 0.1 µM): 105%
